Measurements from paper PMC6911266 (Nature, 2019).
Where a chain is given by its changes, count along the chain named.

Tests used:
[1] = system: P. falciparum 7G8^7G8+C350R parasite line; test: Piperaquine survival assay; format: cell-based, Plasmodium falciparum; settings: vs no-drug control
[2] = target: T1, PfCRT 7G8+C350R (Plasmodium falciparum, UniProt W7FI62, C350R); test: Equilibrium dialysis binding, PfCRT variant in nanodiscs; settings: for Bmax, binding at pH 5.5 / Bmax, binding at pH 7.5: equilibrium dialysis
T1 sequence (W7FI62 1-424 C350R): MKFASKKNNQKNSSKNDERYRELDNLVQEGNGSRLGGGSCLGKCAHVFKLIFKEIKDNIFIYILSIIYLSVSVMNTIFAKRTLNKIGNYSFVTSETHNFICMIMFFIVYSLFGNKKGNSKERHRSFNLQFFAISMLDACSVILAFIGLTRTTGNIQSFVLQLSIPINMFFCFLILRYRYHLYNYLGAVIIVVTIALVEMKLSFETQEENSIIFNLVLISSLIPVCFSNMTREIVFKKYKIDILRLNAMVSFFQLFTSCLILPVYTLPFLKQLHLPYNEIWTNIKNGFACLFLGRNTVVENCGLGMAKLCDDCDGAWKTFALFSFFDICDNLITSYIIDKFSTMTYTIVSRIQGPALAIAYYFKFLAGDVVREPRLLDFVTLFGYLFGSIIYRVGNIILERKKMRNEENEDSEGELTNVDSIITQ

[3] = system: P. falciparum 7G8^7G8+F145I parasite line; test: Piperaquine survival assay; format: cell-based, Plasmodium falciparum; settings: vs no-drug control
[4] = system: P. falciparum 7G8^7G8+C350R parasite line; test: Parasite drug susceptibility assay; format: cell-based, Plasmodium falciparum; settings: Plasmodium falciparum, 7G8, 72 h
Summary of the method: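 Asynchronous asexual blood-stage parasites were seeded at 0.3% parasitemia and 1% hematocrit into 2-fold, 10-point test compound dilutions. Incubation was 72 h at 37°C under 5% O2/5% CO2/90% N2. Final parasitemia was read by flow cytometry. IC50 came from nonlinear regression, 4 independent assays in duplicate, with two-tailed Mann-Whitney U tests.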

[5] = target: T2, PfCRT WT (3D7) (Plasmodium falciparum, UniProt Q9N623); test: Equilibrium dialysis binding, PfCRT variant in nanodiscs; settings: for Bmax, binding at pH 5.5 / Bmax, binding at pH 7.5: equilibrium dialysis
T2 sequence (Q9N623 1-424): T1 sequence (W7FI62 1-424 C350R) with S72C, T76K, S220A, D326N, R350C, L356I
Summary of the method: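 Saturation binding of [3H]-CQ (1 Ci/mmol) or [3H]-PPQ (2.5 Ci/mmol) by equilibrium dialysis (12,000–14,000 MWCO) with 4.2 pmol PfCRT in POPG/MSP1D1 nanodiscs (BacMam, HEK293S GnTi- cells). Kd came from global non-linear regression, N=3.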

[6] = system: P. falciparum 7G8^7G8 parasite line; test: Piperaquine survival assay; format: cell-based, Plasmodium falciparum; settings: vs no-drug control
[7] = system: P. falciparum Dd2^Dd2 parasite line; test: Piperaquine survival assay; format: cell-based, Plasmodium falciparum; settings: vs no-drug control
[8] = system: P. falciparum WT (3D7) parasite line; test: Piperaquine survival assay; format: cell-based, Plasmodium falciparum; settings: vs no-drug control
[9] = system: P. falciparum 7G8^7G8 parasite line; test: [3H]-drug accumulation assay in cultured parasites; format: cell-based, Plasmodium falciparum; settings: 60 min, trophozoites
Summary of the method: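 Sorbitol-synchronized early trophozoites (24–26 h) were magnet-purified and resuspended in bicarbonate-free RPMI 1640 (25 mM HEPES, 10 mM glucose, 0.2 mM hypoxanthine, pH 7.4), counted by hemocytometer. They were mixed with an equal volume of radiolabelled drug (10 nM [3H]-CQ before mixing) for 1 h at 37°C, spun through dibutyl phthalate, then scintillation counted. CAR was internal/external drug, corrected for uninfected erythrocytes, per 10^6 cells at 75 fl; 4–6 assays in duplicate.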

[10] = system: P. falciparum ring-stage parasites; test: Piperaquine survival assay, summary in text; format: cell-based, Plasmodium falciparum
[11] = binding at pH 5.5, equilibrium dialysis, pH 5.5
[12] = binding at pH 7.5, equilibrium dialysis, pH 7.5

Compound: Clc1ccc2c(N3CCN(CCCN4CCN(c5ccnc6cc(Cl)ccc56)CC4)CC3)ccnc2c1 [PPQ, piperaquine]
- PSA 3.125 nM, percent survival ([1]; 3.125 nM PPQ 48 h): 96.6 ± 2.4%
- PSA 6.25 nM, percent survival ([1]; 6.25 nM PPQ 48 h): 90.7 ± 5.1%
- PSA 12.5 nM, percent survival ([1]; 12.5 nM PPQ 48 h): 79.8 ± 5.5%
- PSA 25 nM, percent survival ([1]; 25 nM PPQ 48 h): 62.1 ± 9.6%
- PSA 50 nM, percent survival ([1]; 50 nM PPQ 48 h): 31.8 ± 9.3%
- PSA 100 nM, percent survival ([1]; 100 nM PPQ 48 h): 7.7 ± 2.5%
- PSA 200 nM, percent survival ([1]; 200 nM PPQ 48 h): 9.5 ± 1.2%
- PSA 400 nM, percent survival ([1]; 400 nM PPQ 48 h): 10.5 ± 1.1%
- PSA 800 nM, percent survival ([1]; 800 nM PPQ 48 h): 6.6 ± 0.46%
- PSA 1600 nM, percent survival ([1]; 1600 nM PPQ 48 h): 5.9 ± 0.9%
- Kd [2, 11]: 210 ± 30 nM
- Kd [2, 12]: 250 ± 40 nM
- Bmax, binding at pH 5.5 ([2]; pH 5.5): 0.39 ± 0.02 mol CQ/mol PfCRT
- Bmax, binding at pH 7.5 ([2]; pH 7.5): 0.41 ± 0.02 mol CQ/mol PfCRT
- fold increase in Kd compared with 7G8 parental isoform ([2]; pH 5.5): ~ 2 fold
- PSA 3.125 nM, percent survival ([3]; 3.125 nM PPQ 48 h): 95.7 ± 3.1%
- PSA 6.25 nM, percent survival ([3]; 6.25 nM PPQ 48 h): 83.4 ± 4.5%
- PSA 12.5 nM, percent survival ([3]; 12.5 nM PPQ 48 h): 62.3 ± 4.1%
- PSA 25 nM, percent survival ([3]; 25 nM PPQ 48 h): 44.5 ± 2.4%
- PSA 50 nM, percent survival ([3]; 50 nM PPQ 48 h): 8.5 ± 1.2%
- PSA 200 nM, percent survival ([3]; 200 nM PPQ 48 h): 8.6 ± 2.4%
- PSA 400 nM, percent survival ([3]; 400 nM PPQ 48 h): 12.7 ± 2.5%
- PSA 800 nM, percent survival ([3]; 800 nM PPQ 48 h): 13.1 ± 3.9%
- PSA 1600 nM, percent survival ([3]; 1600 nM PPQ 48 h): 14.7 ± 4.2%
- IC50 [4]: 29.5 ± 1.6 nM
- Kd [5]: 260 ± 40 nM
- Bmax, binding at pH 5.5 [5]: 0.38 ± 0.02 mol CQ/mol PfCRT
- Bmax, binding at pH 7.5 [5]: 0.40 ± 0.02 mol CQ/mol PfCRT
- PSA 3.125 nM, percent survival ([6]; 3.125 nM PPQ 48 h): 93.8 ± 3.5%
- PSA 6.25 nM, percent survival ([6]; 6.25 nM PPQ 48 h): 87.1 ± 3.5%
- PSA 12.5 nM, percent survival ([6]; 12.5 nM PPQ 48 h): 76.7 ± 5.1%
- PSA 25 nM, percent survival ([6]; 25 nM PPQ 48 h): 48.3 ± 5.5%
- PSA 50 nM, percent survival ([6]; 50 nM PPQ 48 h): 4.9 ± 1.3%
- PSA 100 nM, percent survival ([6]; 100 nM PPQ 48 h): 1.6 ± 0.3%
- PSA 200 nM, percent survival ([6]; 200 nM PPQ 48 h): 1.4 ± 0.2%
- PSA 400 nM, percent survival ([6]; 400 nM PPQ 48 h): 0.66 ± 0.20%
- PSA 800 nM, percent survival ([6]; 800 nM PPQ 48 h): 0.56 ± 0.17%
- PSA 1600 nM, percent survival ([6]; 1600 nM PPQ 48 h): 0.54 ± 0.20%
- PSA 3.125 nM, percent survival ([7]; 3.125 nM PPQ 48 h): 95.9 ± 2.1%
- PSA 6.25 nM, percent survival ([7]; 6.25 nM PPQ 48 h): 83.6 ± 6.1%
- PSA 12.5 nM, percent survival ([7]; 12.5 nM PPQ 48 h): 67.7 ± 11.9%
- PSA 25 nM, percent survival ([7]; 25 nM PPQ 48 h): 35.3 ± 12.2%
- PSA 50 nM, percent survival ([7]; 50 nM PPQ 48 h): 7.6 ± 3.3%
- PSA 100 nM, percent survival ([7]; 100 nM PPQ 48 h): 1.7 ± 0.2%
- PSA 200 nM, percent survival ([7]; 200 nM PPQ 48 h): 1.1 ± 0.10%
- PSA 400 nM, percent survival ([7]; 400 nM PPQ 48 h): 1.1 ± 0.24%
- PSA 800 nM, percent survival ([7]; 800 nM PPQ 48 h): 0.89 ± 0.16%
- PSA 1600 nM, percent survival ([7]; 1600 nM PPQ 48 h): 0.87 ± 0.10%
- PSA 3.125 nM, percent survival ([8]; 3.125 nM PPQ 48 h): 81.2 ± 19.6%
- PSA 6.25 nM, percent survival ([8]; 6.25 nM PPQ 48 h): 12.1 ± 6.8%
- PSA 12.5 nM, percent survival ([8]; 12.5 nM PPQ 48 h): 7.2 ± 1.5%
- PSA 25 nM, percent survival ([8]; 25 nM PPQ 48 h): 11.0 ± 1.7%
- PSA 50 nM, percent survival ([8]; 50 nM PPQ 48 h): 4.9 ± 1.1%
- PSA 100 nM, percent survival ([8]; 100 nM PPQ 48 h): 1.3 ± 0.35%
- PSA 200 nM, percent survival ([8]; 200 nM PPQ 48 h): 1.2 ± 0.54%
- PSA 400 nM, percent survival ([8]; 400 nM PPQ 48 h): 0.61 ± 0.19%
- PSA 800 nM, percent survival ([8]; 800 nM PPQ 48 h): 0.62 ± 0.16%
- PSA 1600 nM, percent survival ([8]; 1600 nM PPQ 48 h): 0.51 ± 0.17%
- [3H]-PPQ CAR (cellular accumulation ratio) ([9]; 20 nM [3H]-PPQ): 1943.9 ± 82.2
- survival in PPQ survival assay ([10]; PPQ-S parasites, concentrations of 200 nM or more): ≤ 1%
- survival in PPQ survival assay ([10]; standard assay concentration of 200 nM PPQ, 48 h, edited 7G8+F145I and 7G8+C350R lines (Fig. 3l)): 9–10%

Compound: CCN(CC)CCCC(C)Nc1ccnc2cc(Cl)ccc12 (stereo not shown) [CQ, chloroquine]
- Kd [2, 11]: 130 ± 30 nM
- Kd [2, 12]: 300 ± 60 nM
- Bmax, binding at pH 5.5 ([2]; pH 5.5): 0.37 ± 0.02 mol CQ/mol PfCRT
- Bmax, binding at pH 7.5 ([2]; pH 7.5): 0.42 ± 0.03 mol CQ/mol PfCRT
- IC50 [4]: 6.9 ± 0.3 nM
- Kd [5]: 280 ± 40 nM
- Bmax, binding at pH 5.5 [5]: 0.40 ± 0.02 mol CQ/mol PfCRT
- Bmax, binding at pH 7.5 [5]: 0.42 ± 0.02 mol CQ/mol PfCRT
- [3H]-CQ CAR (cellular accumulation ratio) ([9]; 5 nM [3H]-CQ): 14.5 ± 3.7
